Experimental data from ChEMBL document CHEMBL4354849, “[1,2,5]Oxadiazolo[3,4-b]pyrazine-5,6-diamine Derivatives as Mitochondrial Uncouplers for the Potential Treatment of Nonalcoholic Steatohepatitis” (J Med Chem, 2020).
Calls of active or inactive are those of the source. The rule behind the calls is not given here.

Tests used:
[1] = Drug level in C57BL/6J mouse quadricep muscle at 50 mg/kg, po measured after 1 hr by LC-MS analysis; format: ADME, organism-based, Quadriceps femoris; settings: read-out: Drug uptake
How it was run: (§1)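 Male C57BL/6 mice, 12 weeks old, chow-fed, given a single 50 mg/kg oral gavage bolus in 90% methylcellulose/2% Tween80/8% DMSO. Killed by cervical dislocation at 1 h. Tissues were rinsed, snap-frozen, powdered and homogenized, then extracted into 90% acetonitrile/10% methanol. Quantified by LC-MS/MS against standards spiked into vehicle-treated tissue, normalized to tissue weight. n=3.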

[2] = Drug level in C57BL/6J mouse heart at 50 mg/kg, po measured after 1 hr by LC-MS analysis; format: ADME, organism-based; settings: read-out: Drug uptake; how it was run: as §1
[3] = system: Mus musculus; assay: Improvement in liver fibrosis in Stelic C57BL/6 mouse model of streptozotocin-induced NASH assessed as effect on liver Cd146 mRNA expression at 25 mg/kg/day, po administered in high-fat diet for 21 days; format: functional, organism-based
[4] = Induction of mitochondrial uncoupling in rat L6 cells assessed as oxygen consumption rate measured over 90 mins by oxygen consumption rate by seahorse assay; format: mitochondria, Mitochondria
[5] = system: Mus musculus; assay: Improvement in liver fibrosis in Stelic C57BL/6 mouse model of streptozotocin-induced NASH assessed as effect on liver MMP2 mRNA expression at 25 mg/kg/day, po administered in high-fat diet for 21 days; format: functional, organism-based
[6] = system: Mus musculus; assay: Improvement in liver fibrosis in Stelic C57BL/6 mouse model of streptozotocin-induced NASH assessed as effect on plasma AST level at 25 mg/kg/day, po administered in high-fat diet for 21 days; format: functional, organism-based
How it was run: (§2)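 STAM NASH model: male C57BL/6 mice got 200 µg streptozotocin subcutaneously at day 2 of life, then high-fat diet from 4 weeks. At 6 weeks they were randomized, 8 per group. Drug was mixed into the high-fat diet at 25 mg/kg/d for 21 days. Killed at 9 weeks by cardiac puncture under isoflurane. Food intake was measured per cage of 4 every 3–4 days.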

[7] = system: Mus musculus; assay: Improvement in liver fibrosis in Stelic C57BL/6 mouse model of streptozotocin-induced NASH assessed as effect on liver alphaSMA mRNA expression at 25 mg/kg/day, po administered in high-fat diet for 21 days; format: functional, organism-based
[8] = system: Mus musculus; assay: Improvement in liver fibrosis in Stelic C57BL/6 mouse model of streptozotocin-induced NASH assessed as effect on liver Tgfb1 mRNA expression at 25 mg/kg/day, po administered in high-fat diet for 21 days; format: functional, organism-based
[9] = Drug level in C57BL/6J mouse liver at 50 mg/kg, po measured after 1 hr by LC-MS analysis; format: ADME, organism-based; settings: read-out: Drug uptake; how it was run: as §1
[10] = system: Mus musculus; assay: Improvement in liver fibrosis in Stelic C57BL/6 mouse model of streptozotocin-induced NASH assessed as improvement in pathologist derived steatosis score at 25 mg/kg/day, po administered in high-fat diet for 21 days; format: functional, organism-based; how it was run: as §2
[11] = system: Mus musculus; assay: Improvement in liver fibrosis in Stelic C57BL/6 mouse model of streptozotocin-induced NASH assessed as effect on liver Gfap mRNA expression at 25 mg/kg/day, po for 21 days
[12] = system: Mus musculus; assay: Improvement in liver fibrosis in Stelic C57BL/6 mouse model of streptozotocin-induced NASH assessed as decrease in liver triglyceride content at 25 mg/kg/day, po administered in high-fat diet for 21 days; format: functional, organism-based; how it was run: as §2
[13] = system: Mus musculus; assay: Improvement in liver fibrosis in Stelic C57BL/6 mouse model of streptozotocin-induced NASH assessed as increase in plasma cholesterol at 25 mg/kg/day, po administered in high-fat diet for 21 days; format: functional, organism-based; how it was run: as §2
[14] = system: Mus musculus; assay: Effect on food intake in Stelic C57BL/6 mouse model of streptozotocin-induced NASH assessed as reduction in food intake at 25 mg/kg/day, po administered in high-fat diet for 21 days; format: ADME, organism-based; settings: in vivo, 504 h; how it was run: as §2
[15] = system: Mus musculus; assay: Improvement in liver fibrosis in Stelic C57BL/6 mouse model of streptozotocin-induced NASH assessed as effect on liver Cd146 mRNA expression at 25 mg/kg/day, po for 21 days
[16] = Drug level in C57BL/6J mouse white adipose tissue at 50 mg/kg, po measured after 1 hr by LC-MS analysis; format: ADME, organism-based; settings: read-out: Drug uptake; how it was run: as §1
[17] = system: Mus musculus; assay: Effect on core body temperature in C57BL/6J mouse at 25 to 100 mg/kg, po measured 1 to 24 hrs post dose by rectal probe thermometer based assay; format: ADME, organism-based; settings: in vivo
How it was run: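 Male C57BL/6 mice, 11 weeks old, given single oral gavage doses of 25, 50 or 100 mg/kg, or vehicle (90% methylcellulose/2% Tween80/8% DMSO). Core temperature was read by rectal probe thermometer at 1, 2, 4 and 24 h after dosing. n=5–6 per group.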

[18] = system: Mus musculus; assay: Effect on ballooning in Stelic C57BL/6 mouse model of streptozotocin-induced NASH at 25 mg/kg/day, po administered in high-fat diet for 21 days; format: ADME, organism-based; settings: in vivo, 504 h; how it was run: as §2
[19] = system: Mus musculus; assay: Improvement in liver fibrosis in Stelic C57BL/6 mouse model of streptozotocin-induced NASH assessed as effect on liver Col1a1 mRNA expression at 25 mg/kg/day, po administered in high-fat diet for 21 days; format: functional, organism-based
[20] = system: Mus musculus; assay: Induction of energetic stress in Stelic C57BL/6 mouse model of streptozotocin-induced NASH assessed as effect on AMPK activity at 25 mg/kg/day, po administered in high-fat diet for 21 days by Western blot analysis; format: organism-based; settings: in vivo, 504 h
[21] = system: Mus musculus; assay: Improvement in liver fibrosis in Stelic C57BL/6 mouse model of streptozotocin-induced NASH assessed as effect on serum ALT level at 25 mg/kg/day, po administered in high-fat diet for 21 days; format: functional, organism-based; how it was run: as §2
[22] = system: Mus musculus; assay: Induction of hyperglycemia in Stelic C57BL/6 mouse model of streptozotocin-induced NASH at 25 mg/kg/day, po administered in high-fat diet for 21 days; format: organism-based; settings: in vivo, 504 h; how it was run: as §2
[23] = Drug level in C57BL/6J mouse brain at 50 mg/kg, po measured after 1 hr by LC-MS analysis; format: ADME, organism-based; settings: read-out: Drug uptake; how it was run: as §1
[24] = system: Mus musculus; assay: Improvement in liver fibrosis in Stelic C57BL/6 mouse model of streptozotocin-induced NASH assessed as reduction in plasma triglyceride at 25 mg/kg/day, po administered in high-fat diet for 21 days; format: functional, organism-based; how it was run: as §2
[25] = Drug level in C57BL/6J mouse kidney at 50 mg/kg, po measured after 1 hr by LC-MS analysis; format: ADME, organism-based; settings: read-out: Drug uptake; how it was run: as §1
[26] = system: Mus musculus; assay: Improvement in liver fibrosis in Stelic C57BL/6 mouse model of streptozotocin-induced NASH assessed as improvement in inflammation score at 25 mg/kg/day, po administered in high-fat diet for 21 days; format: functional, organism-based; how it was run: as §2
[27] = system: Mus musculus; assay: Improvement in liver fibrosis in Stelic C57BL/6 mouse model of streptozotocin-induced NASH assessed as effect on liver Timp1 mRNA expression at 25 mg/kg/day, po administered in high-fat diet for 21 days; format: functional, organism-based
[28] = system: Mus musculus; assay: Improvement in liver fibrosis in Stelic C57BL/6 mouse model of streptozotocin-induced NASH assessed as NAS score at 25 mg/kg/day, po administered in high-fat diet for 21 days (reference value: 4.6 +/- 0.7); format: functional; how it was run: as §2
[29] = system: Mus musculus; assay: Improvement in liver fibrosis in Stelic C57BL/6 mouse model of streptozotocin-induced NASH assessed as liver fibrosis score at 25 mg/kg/day, po administered in high-fat diet for 21 days by Picrosirius ed staining based assay (reference value: 0.91 +/- 0.25); format: functional; how it was run: as §2
[30] = system: Mus musculus; assay: Improvement in liver fibrosis in Stelic C57BL/6 mouse model of streptozotocin-induced NASH assessed as effect on liver Gfap mRNA expression at 25 mg/kg/day, po administered in high-fat diet for 21 days; format: functional, organism-based
[31] = system: Mus musculus; assay: Induction of energetic stress in Stelic C57BL/6 mouse model of streptozotocin-induced NASH assessed as effect on AMPK-dependent ACC activity at 25 mg/kg/day, po administered in high-fat diet for 21 days by Western blot analysis; format: organism-based; settings: in vivo, 504 h

Structure (SMILES): Fc1cccc(Nc2nc3nonc3nc2Nc2ccccc2F)c1
- concentration at 1 h [1]: 260 nM
- concentration at 1 h [2]: 2090 nM
- Activity [3]: inactive
- EC50 [4]: 190 nM
- Activity [5]: inactive
- Activity [6]: inactive
- Activity [7]: inactive
- Activity [8]: inactive
- concentration at 1 h [9]: 13400 nM
- Activity [10]: inactive
- Activity [11]: inactive
- Activity [12]: Active
- Activity [13]: inactive
- Activity [14]: Non-Toxic
- Activity [15]: inactive
- concentration at 1 h [16]: 2850 nM
- Activity [17]: Non-Toxic
- Activity [18]: Non-Toxic
- Activity [19]: inactive
- Activity [20]: Non-Toxic
- Activity [21]: Active
- Activity [22]: Non-Toxic
- concentration at 1 h [23]: 850 nM
- Activity [24]: inactive
- concentration at 1 h [25]: 4830 nM
- Activity [26]: Active
- Activity [27]: inactive
- Activity [28]: 3.9
- Activity [29]: 0.49
- Activity [30]: inactive
- Activity [31]: Non-Toxic
